Results reported in PubChem BioAssay AID504907 (The Scripps Research Institute Molecular Screening Center, 2011).

Target: Glucose-6-phosphatase catalytic subunit 1 (Homo sapiens) (UniProt P35575)
Assay: endogenous G6PC mRNA suppression, late-stage follow-up, mechanism study for RORA inverse agonist project, cell-based, real-time PCR, fluorescence, assay provider (AID 504907)
Details: HepG2 G6PC mRNA RT-qPCR, 20 h, at 10 µM, stronger effect = lower value
Outline: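 Material: HepG2 cells, native G6Pase gene; Doses: single nominal 10 µM test compound dose, DMSO vehicle; Schedule: 20 h compound exposure of HepG2 cells; Technique: SYBR Green real-time RT-PCR of G6Pase mRNA; Read-out: averaged GAPDH-normalised G6Pase mRNA, fold versus DMSO-treated cells; Controls: vehicle cells, ROR-targeting siRNA as inhibition reference.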

Chain of Glucose-6-phosphatase catalytic subunit 1 (Homo sapiens) (P35575 whole entry, looked up): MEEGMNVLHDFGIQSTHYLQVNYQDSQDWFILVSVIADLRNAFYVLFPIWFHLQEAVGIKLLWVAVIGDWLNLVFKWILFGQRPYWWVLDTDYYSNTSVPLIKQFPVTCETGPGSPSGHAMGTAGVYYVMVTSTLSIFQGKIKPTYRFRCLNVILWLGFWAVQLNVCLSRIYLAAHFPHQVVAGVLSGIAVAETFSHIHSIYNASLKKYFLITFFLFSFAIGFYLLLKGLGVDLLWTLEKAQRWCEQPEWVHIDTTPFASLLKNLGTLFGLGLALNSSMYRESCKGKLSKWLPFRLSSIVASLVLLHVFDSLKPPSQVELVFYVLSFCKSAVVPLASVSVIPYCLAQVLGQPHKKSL

relative mRNA level (with RORA + RORG siRNA): 0.279 | relative mRNA level (with control siRNA): 0.676
Compound: O=S(=O)(Nc1ccc(C(O)(C(F)(F)F)C(F)(F)F)cc1)c1cccs1
